Experimental data of several laboratories.
Each line is one published result; the experiments were not run side by side.
Target: cAMP-dependent protein kinase catalytic subunit alpha (PRKACA, Homo sapiens, UniProt P17612)

SMILES	assay	conditions	remaining binding [%]
C[C@@H]1CCN(c2nccc(-c3cnn4ncccc34)n2)C1	binding	1 µM	100
COc1cnc(Nc2cccc(S(N)(=O)=O)c2)nc1N1CCN(c2ccccc2)C(=O)C1	binding, competition with immobilised ligand	1 µM	100
O=C(N[C@H]1CCCCC/C=C\C2C[C@@]2(C(=O)O)NC(=O)[C@@H]2C[C@@H](Oc3ccncc3)CN2C1=O)OC1CCCC1 (stereo partly drawn)	cell-free assay, competition with immobilised ligand	1 µM	92
c1cncc(-c2cccc(Nc3nccc(NC4CCCCC4)n3)c2)c1	binding, competition with immobilised ligand	10 µM	50
O=C(NCC1CCOCC1)c1n[nH]cc1NC(=O)c1c(F)cccc1F	binding, competition with immobilised ligand	1 µM	100
CN(C)c1ncc(F)c(-c2cnn3ncccc23)n1	binding	1 µM	86
CNC(=O)c1ccc(Nc2ncc(C(F)(F)F)c(NCc3nccnc3N(C)S(C)(=O)=O)n2)cc1	cell-free assay, competition with immobilised ligand	0.1 µM	100
COc1cnc(Nc2cccc(S(N)(=O)=O)c2)nc1N1CCN(c2ccccc2)CC1	binding, competition with immobilised ligand	1 µM	100
CS(=O)(=O)N1CCCC(NC(=O)[C@H](CCC2CCCCC2)NC(=O)c2ccc(CNc3ncnc4c3nnn4-c3ccccc3)cc2)C1 (stereo partly drawn)	cell-free assay, competition with immobilised ligand	0.1 µM	100
C[C@@H](c1ccc(-n2cnc3c(N)ncnc32)cc1)N1CCc2nn(C)c(Cc3ccccc3)c2C1=O	binding, competition with immobilised ligand	0.1 µM	100
CCN1CCN(Cc2ccc(C(=O)Nc3ccc(C)c(Oc4ccc5c(c4)CC(=O)N5)c3)cc2C(F)(F)F)CC1	binding, competition with immobilised ligand	1 µM	100
O=C(c1ccc(Nc2ncc(Cl)c(-c3ccc(Cl)s3)n2)cc1)N1CCC(N2CCCC2)CC1	binding, competition with immobilised ligand	1 µM	97
CN(CCCC(F)(F)F)c1nccc(-c2cnn3ncccc23)n1	binding	1 µM	100
Nc1cnc(N2CCc3cc(S(=O)(=O)Nc4c(F)cc(Cl)cc4F)cc(N4CCCC4=O)c32)nc1	cell-free assay, competition with immobilised ligand	1 µM	100
CC(C)(C)c1ccc(-c2nc(CBr)nn2-c2cccc(O)c2)cc1	cell-free assay, competition with immobilised ligand	10 µM	86
C[C@@H]1CN(c2ccc3ncc(-c4ccc5[nH]nc(C6CC6)c5c4)n3n2)C[C@H](C)O1	binding, competition with immobilised ligand	0.5 µM	100
c1ccc(N2CCN(Cc3nc4ccccc4[nH]3)CC2)nc1	cell-free assay, competition with immobilised ligand	1 µM	91
O=C(NCCCN1CCOCC1)c1ccc(Nc2ncc(Cl)c(-c3ccc(Cl)s3)n2)cc1	binding, competition with immobilised ligand	1 µM	100
Cc1c(NC(=O)c2cc(C(N)=O)nc3cc(F)ccc23)c(C(F)(F)F)nn1Cc1ccc(C#N)cc1	cell-free assay, competition with immobilised ligand	1 µM	78
CC1CCCN1c1nccc(-c2cnn3ncccc23)n1 (stereo not drawn)	binding	1 µM	100
O=C(NCCCN1CCOCC1)c1ccc(Nc2nccc(-c3cc4ccccc4s3)n2)cc1	binding, competition with immobilised ligand	1 µM	95
